Assay results published in ChEMBL document CHEMBL1127574, “Design and synthesis of ellipticinium salts and 1,2-dihydroellipticines with high selectivities against human CNS cancers in vitro” (1994).

Assays:
Type in all cases: functional
NCI-H226 = test: Tested in vitro for cytotoxicity in NCI-H226 cell line of Non-Small Cell Lung Cancer; conditions: Homo sapiens, read-out: Log TGI (converted)
How it was run: (§1)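 Compounds dissolved in DMSO, then diluted 500-fold into aqueous medium. The resulting aqueous solutions or suspensions were added to the cultured human tumour cell lines, and the cells were exposed for 48 h. Growth was read colorimetrically in one of two ways: a metabolic assay in which viable cells reduce a tetrazolium salt to a formazan dye, or a protein stain for total cellular protein.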

OVCAR-8 = test: Tested in vitro for cytotoxicity in OVCAR-8 cell line of Ovarian Cancer; conditions: Homo sapiens, read-out: Log TGI (converted); how it was run: as §1
NCI-H322M = test: Tested in vitro for cytotoxicity in NCI-H322M cell line of Non-Small Cell Lung Cancer; conditions: Homo sapiens, read-out: Log TGI (converted); how it was run: as §1
NCI-H23 = test: Tested in vitro for cytotoxicity in NCI-H23 cell line of Non-Small Cell Lung Cancer; conditions: Homo sapiens, read-out: Log TGI (converted); how it was run: as §1
OVCAR-5 = test: Tested in vitro for cytotoxicity in OVCAR-5 cell line of Ovarian Cancer; conditions: Homo sapiens, read-out: Log TGI (converted); how it was run: as §1
RPMI-8226 = test: Tested in vitro for cytotoxicity in RPMI-8226 cell line of Leukemia; conditions: Homo sapiens, read-out: Log TGI (converted); how it was run: as §1
RXF 393 = test: Tested in vitro for cytotoxicity in RXF-393 cell line of Renal cancer; conditions: Homo sapiens, read-out: Log TGI (converted); how it was run: as §1
RXF 631 = test: Tested in vitro for cytotoxicity in RXF-631 cell line of Renal cancer; conditions: Homo sapiens, read-out: Log TGI (converted); how it was run: as §1
SF-268 [1] = test: Tested in vitro for cytotoxicity in SF-268 cell line of CNS cancer; conditions: Homo sapiens, read-out: Log TGI (converted); how it was run: as §1
SF-268 [2] = test: Tested in vitro for cytotoxicity in SF-268 cell lines; conditions: Homo sapiens; how it was run: as §1
SNB-78 = test: Tested in vitro for cytotoxicity in SNB-78 cell line of CNS Cancer; conditions: Homo sapiens, read-out: Log TGI (converted)
How it was run: (§2)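 Compounds dissolved in DMSO and diluted 500-fold into aqueous medium; aliquots of the resulting solutions or suspensions added to cultured human tumor cells for 48 h. Growth read colorimetrically, either by tetrazolium reduction to formazan by viable cells or by protein staining of total cellular protein.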

SK-MEL-2 = test: Tested in vitro for cytotoxicity in SK-MEL-2 cell line of Melanoma; conditions: Homo sapiens, read-out: Log TGI (converted); how it was run: as §1
SF-539 = test: Tested in vitro for cytotoxicity in SF-539 cell line of CNS Cancer; conditions: Homo sapiens, read-out: Log TGI (converted); how it was run: as §1
SR = test: Tested in vitro for cytotoxicity in SR cell line of Leukemia; conditions: Homo sapiens, read-out: Log TGI (converted); how it was run: as §2
SF-295 = test: Tested in vitro for cytotoxicity in SF-295 cell line of CNS Cancer; conditions: Homo sapiens, read-out: Log TGI (converted); how it was run: as §1
SK-MEL-5 = test: Tested in vitro for cytotoxicity in SK-MEL-5 cell line of Melanoma; conditions: Homo sapiens, read-out: Log TGI (converted); how it was run: as §2
SNB-75 = test: Tested in vitro for cytotoxicity in SNB-75 cell line of CNS Cancer; conditions: Homo sapiens, read-out: Log TGI (converted); how it was run: as §2
SW-620 = test: Tested in vitro for cytotoxicity in SW-620 cell line of Colon Cancer; conditions: Homo sapiens, read-out: Log TGI (converted); how it was run: as §2
SK-OV-3 = test: Tested in vitro for cytotoxicity in SK-OV-3 cell line of Ovarian Cancer; conditions: Homo sapiens, read-out: Log TGI (converted); how it was run: as §2
U-251 = test: Tested in vitro for cytotoxicity in U251 cell line of CNS Cancer; conditions: Homo sapiens, read-out: Log TGI (converted); how it was run: as §2
UACC-257 = test: Tested in vitro for cytotoxicity in UACC-257 cell line of Melanoma; conditions: Homo sapiens, read-out: Log TGI (converted); how it was run: as §2
UACC-62 = test: Tested in vitro for cytotoxicity in UACC-62 cell line of Melanoma; conditions: Homo sapiens, read-out: Log TGI (converted); how it was run: as §2
NCI-H460 = test: Tested in vitro for cytotoxicity in NCI-H460 cell line of Non-Small Cell Lung Cancer; conditions: Homo sapiens, read-out: Log TGI (converted); how it was run: as §1
OVCAR-4 = test: Tested in vitro for cytotoxicity in OVCAR-4 cell line of Ovarian Cancer; conditions: Homo sapiens, read-out: Log TGI (converted); how it was run: as §1
SN12C = test: Tested in vitro for cytotoxicity in SN12C cell line of Renal cancer; conditions: Homo sapiens, read-out: Log TGI (converted); how it was run: as §2
TK-10 = test: Tested in vitro for cytotoxicity in TK-10 cell line of Renal cancer; conditions: Homo sapiens, read-out: Log TGI (converted); how it was run: as §2
786-0 = test: Tested in vitro for cytotoxicity in 786-0 cell line of Renal cancer; conditions: Homo sapiens, read-out: Log TGI (converted); how it was run: as §1
HCT-116 = test: Tested in vitro for cytotoxicity in HCT116 cell line of Colon Cancer; conditions: Homo sapiens, read-out: Log TGI (converted); how it was run: as §1
COLO 205 = test: Tested in vitro for cytotoxicity in COLO 205 cell lines; conditions: Homo sapiens; how it was run: as §1
UO-31 = test: Tested in vitro for cytotoxicity in UO-31 cell line of Renal cancer; conditions: Homo sapiens, read-out: Log TGI (converted); how it was run: as §2
SK-MEL-28 = test: Tested in vitro for cytotoxicity in SK-MEL-28 cell line of Melanoma; conditions: Homo sapiens, read-out: Log TGI (converted); how it was run: as §1

COc1ccc2[nH]c3c(C)c4c(c(C)c3c2c1)CN(C)C=C4
TGI (NCI-H226): 0.794 µM | TGI (OVCAR-8): 15.8 µM | TGI (NCI-H322M): 15.8 µM | TGI (NCI-H23): 3.98 µM | TGI (OVCAR-5): 31.6 µM | TGI (RPMI-8226): > 100 µM | TGI (RXF 393): 31.6 µM | TGI (RXF 631): 25.1 µM | TGI (SF-268 [1]): 0.631 µM | GI50 (SF-268 [2]): 0.186 µM | TGI (SNB-78): 5.01 µM | TGI (SK-MEL-2): 10 µM | TGI (SF-539): 2 µM | TGI (SR): 63.1 µM | TGI (SF-295): 7.94 µM | TGI (SK-MEL-5): 10 µM | TGI (SNB-75): 0.794 µM | TGI (SW-620): 15.8 µM | TGI (SK-OV-3): 63.1 µM | TGI (U-251): 1 µM | TGI (UACC-257): 20 µM | TGI (UACC-62): 20 µM | TGI (NCI-H460): 10 µM | TGI (OVCAR-4): 25.1 µM | TGI (SN12C): 0.794 µM | TGI (TK-10): 50.1 µM | TGI (786-0): 12.6 µM | TGI (HCT-116): 15.8 µM | GI50 (COLO 205): 1.32 µM | TGI (UO-31): > 100 µM | TGI (SK-MEL-28): 12.6 µM
